From PMC10126818 (RSC Advances, 2023)
Entries after “also recorded” stand apart in the source; their conditions may differ. Where no end group is shown, it is not given here.

System: A549 cells
Assay: Cytotoxicity assay
Assay type: cell-based, human
How it was run: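 A549 cells (ATCC) seeded in 96-well plates at 5 × 10^3 cells per mL, grown 24 h. Medium replaced with matched concentrations (up to 160 μg mL−1) of free drug or peptide-nanocage-encapsulated drug (pH 8.09). Nanocages were made by emulsifying drug in chloroform into 1 mM peptide/PBS pH 7.4. After 24 h, CCK-8 added for 3 h; OD 450 nm read. Viability = (ODtest − ODblank)/(ODcontrol − ODblank) × 100%.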

Compound | cell survival rate (160 μg mL^−1, 24 h culture, CCK-8, OD 450 nm) | cytotoxicity (in words) (24 h culture, CCK-8)
CC(=O)O[C@H]1C(=O)[C@@]2(C)[C@H]([C@H](OC(=O)c3ccccc3)[C@]3(O)C[C@H](OC(=O)[C@H](O)[C@@H](NC(=O)c4ccccc4)c4ccccc4)C(C)=C1C3(C)C)[C@]1(OC(C)=O)CO[C@@H]1C[C@@H]2O [PTX, Paclitaxel, reference compound] | approximately 60% | 
GNNQQNYPKKPGNNQQNY [GSLP, GNNQQNY-PKKP-GNNQQNY] |  | not concentration-dependent toxic; also recorded: do not exhibit cytotoxicity
